High-throughput results: PubChem BioAssay, Sanford-Burnham Center for Chemical Genomics
LMPTP inh: blocks human LMPTP phosphatase; P24666; recombinant LMPTP-A, OMFP fluorogenic substrate, fluorescence intensity; inhibition, % at 20 µM; 360,000 compounds, 0.22% hits;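 active = compounds that cut the enzyme signal by at least half of the control window in the single-dose screen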;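 note: plate controls were DMSO wells with enzyme plus substrate for no effect and substrate without enzyme for full effect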
Target sequence (P24666 whole entry, looked up): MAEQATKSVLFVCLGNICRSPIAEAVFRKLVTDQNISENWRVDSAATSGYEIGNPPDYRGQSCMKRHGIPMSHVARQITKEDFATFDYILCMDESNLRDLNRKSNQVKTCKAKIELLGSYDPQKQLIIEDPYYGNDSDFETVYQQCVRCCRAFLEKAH
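Assay system: LMPTP-A enzyme. Input: 0.625 nM LMPTP-A final. Probe or stimulus: 400 µM OMFP. Compound dosing: single 20 µM dose. Schedule: 50 min dark incubation at room temperature. Detection: fluorescence intensity of OMFP turnover product. Read-out: percent inhibition versus substrate-only and uninhibited controls. Benchmarks: no-enzyme low control, uninhibited high control.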
STEP inh: inhibitors of human striatal-enriched phosphatase STEP. 360,000 compounds, 0.25% hits. P54829. inhibition, % at 20 µM. recombinant STEP, OMFP fluorogenic substrate, fluorescence;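 active = inhibition at 20 µM, scaled per plate between control wells, above about 37%, limit read from the data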;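 note: 0% = DMSO with enzyme and substrate and 100% = substrate only without enzyme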
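Assay system: isolated STEP enzyme / Timing: 20 min at room temperature, dark / Doses: 20 µM, 1% DMSO / Technique: fluorescence intensity, excitation 480 nm, emission 540 nm / Reagent: fluorogenic phosphatase substrate OMFP at 25 µM final / Measure: percent inhibition scaled to no-enzyme and uninhibited-enzyme controls, plate-pattern corrected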
Scp1 inh: Scp-1 (human) phosphatase inhibition; Q9GZU7; Recombinant Scp1, phosphopeptide, malachite green phosphate absorbance; inhibition, % at 20 µM; 340,000 compounds, 0.88% hits; AID 493091;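 active = inhibition above about 50% at 20 µM, limit read from the data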;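 note: plate controls were DMSO wells with enzyme for no effect and wells lacking enzyme for full effect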
Target sequence (Q9GZU7 76-261 limits assumed): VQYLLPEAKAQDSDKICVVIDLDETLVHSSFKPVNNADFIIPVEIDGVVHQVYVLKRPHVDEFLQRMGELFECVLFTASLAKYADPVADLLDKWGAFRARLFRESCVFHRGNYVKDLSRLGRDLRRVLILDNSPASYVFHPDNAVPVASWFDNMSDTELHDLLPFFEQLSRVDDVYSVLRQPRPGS
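System: truncated SCP-1 phosphatase (76-261aa); medium: Tris acetate buffer pH 5.5 with MgCl2 and Tween-20; incubation: 45 min room-temperature reaction, 5 min colour, 30 min stabiliser; compound: single 20 µM dose, 1% DMSO; reagent: Phosphorylated 17-residue peptide substrate; read-out: % inhibition at 20 µM; technique: colorimetric free-phosphate detection, absorbance 630 nm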
CSN inh: inhibitors of human CSN-mediated cullin deneddylation; Q92905; 360,000 compounds, 0.38% hits; inhibition, % at 12.5 µM; Purified CSN, SCF-Nedd8-OG deneddylation, fluorescence polarization; AID 651999;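 active = pattern-corrected inhibition above about 35%, with an unprinted fluorescence ratio check between 0.5 and 1.5, limit read from the data, passing the limit was not always enough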;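 note: 0% = enzyme with substrate and 100% = substrate without enzyme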
Target sequence (Q92905 whole entry, looked up, one chain of several): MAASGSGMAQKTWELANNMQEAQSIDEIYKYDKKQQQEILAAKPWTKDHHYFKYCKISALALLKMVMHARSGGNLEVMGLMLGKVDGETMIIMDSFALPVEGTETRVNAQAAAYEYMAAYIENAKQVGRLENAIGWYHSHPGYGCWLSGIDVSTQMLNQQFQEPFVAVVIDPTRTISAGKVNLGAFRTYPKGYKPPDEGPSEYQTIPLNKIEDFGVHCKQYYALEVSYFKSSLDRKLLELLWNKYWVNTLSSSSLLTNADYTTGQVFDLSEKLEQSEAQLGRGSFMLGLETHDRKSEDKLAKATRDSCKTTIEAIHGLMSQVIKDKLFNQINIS
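Assay system: Purified human Csn5 enzyme expressed in HEK293T cells | Amount: Enzyme 0.24 nM | Measured by: Fluorescence polarization readout | Medium: Tris/NaCl/DTT buffer, pH 7.5 | Compound dosing: One concentration, 12.5 µM, 0.25% DMSO | Times: 90 min incubation of compound, enzyme and substrate at room temperature | Control set: no-enzyme wells high, enzyme-with-substrate wells low | Read-out: % inhibition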
DNMT1 inh: inhibitors of human DNMT1. DNMT1 molecular beacon, Hinp1I cleavage, fluorescence. P26358. 360,000 compounds, 0.83% hits. inhibition (reported as % activation of signal), % at 10 µM; in the data active = inhibition above about 50%
SUMO1-SIM PPI: modulators of human SUMO1-mediated protein-protein interactions; P63165; SUMO1 binding to a labelled peptide, TR-FRET, 1 h; inhibition, % at 20 µM; 360,000 compounds, 0.33% hits; AID 602429; in the data active = inhibition above about 37%
Scp-1 conf: Scp-1 (human) inhibition, single-dose confirmed | shares compounds with Scp1 inh | recombinant SCP-1 catalytic domain, phosphate release, malachite green absorbance | inhibition, % at 20 µM | 2,500 compounds, 61% hits;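 note: plate controls were DMSO with enzyme for no effect and buffer wells lacking enzyme for full effect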
Scp-1 MG ctr: interferes with malachite green readout, flagging false Scp-1 hits. 2,500 tested, under 10 active. Colorimetric interference counterscreen, malachite green absorbance 630 nm. shares compounds with Scp1 inh. apparent inhibition (interference), % at 20 µM;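 note: compounds added after enzyme reaction finished so only phosphate colour detection is probed; plate controls were DMSO wells with completed Scp-1 reaction for no effect and substrate wells lacking enzyme for full effect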
Scp1 DSF: validation of human Scp-1 inhibitors by thermal shift binding; thermal shift relative to vanadate control, % at 40 µM; shares compounds with Scp1 inh; 1,500 compounds, 25% hits; AID 540329; Recombinant SCP1, Sypro Orange thermal shift Tm;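 active = substances whose mean melting-temperature shift, as a percentage of the reference inhibitor's shift, reaches about 5.3%, limit read from the data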;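 note: 0% = Tm of DMSO wells and 100% = Tm with sodium orthovanadate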
* marks the source's active call; other numbers are inactive results. Rows were chosen to be rich in hits. Some 2% of all compounds tested hit in one or more screens of this group.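 Rule for the calls, unless noted: active = inhibition of at least 30% at 20 µM; inactive = the rest.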

For CCN1/C(=C\C(=S)Nc2ccccc2)Sc2ccccc21 the results were LMPTP inh 1, STEP inh -2, Scp1 inh -3, CSN inh 0, DNMT1 inh -4 and SUMO1-SIM PPI -10.
Screening O=C(CNS(=O)(=O)c1c(F)cc(F)cc1Br)OCC(=O)N1CCCC1=O returned LMPTP inh -1, STEP inh 0, Scp1 inh 5, CSN inh 0, DNMT1 inh 1 and SUMO1-SIM PPI -2.
CC1CC2C3CCC4=CC(=O)CCC4(C)C3CCC2(C)C1(O)C(=O)CO (stereo not drawn) was read as LMPTP inh -1, STEP inh -3, Scp1 inh 59*, CSN inh 5, DNMT1 inh 12, SUMO1-SIM PPI -6, Scp-1 conf -23 and Scp-1 MG ctr -19.
For CC1=CCC(C(=O)O)C(C(=O)Nc2ccc(-c3nc4ccc(C)cc4s3)cc2)C1 (stereo not drawn) the results were LMPTP inh 1, STEP inh 2, Scp1 inh 50*, CSN inh 6, DNMT1 inh 25, SUMO1-SIM PPI 9, Scp-1 conf 65*, Scp-1 MG ctr -5 and Scp1 DSF 4.
Cc1cc(C(=O)OCC(=O)N2CC(=O)Nc3ccccc32)no1 was read as LMPTP inh -3, STEP inh -4, Scp1 inh -8, CSN inh 4, DNMT1 inh -1 and SUMO1-SIM PPI 1.
`Cc1ccc(/C=C/S(=O)(=O)Nc2ccc(C)cc2)cc1` gave LMPTP inh 0, STEP inh -3, Scp1 inh -1, CSN inh -9, DNMT1 inh -2 and SUMO1-SIM PPI 0.
`O=C(CSc1nc2ccccc2[nH]1)NC1CCCC1` gave LMPTP inh 2, STEP inh 22, Scp1 inh 62*, CSN inh 4, DNMT1 inh 37, SUMO1-SIM PPI 5, Scp-1 conf 45*, Scp-1 MG ctr -12 and Scp1 DSF -11.
Screening COc1ccc(/C(C)=N/NC(=O)c2ccc(CSc3nncn3C)cc2)cc1 returned LMPTP inh -1, STEP inh -4, Scp1 inh -9, CSN inh -1, DNMT1 inh -2 and SUMO1-SIM PPI -2.
`Cc1ncc([N+](=O)[O-])n1CC(=O)N/N=C/c1ccc(F)cc1` gave LMPTP inh 1, STEP inh 1, Scp1 inh -1, CSN inh -3, DNMT1 inh -1 and SUMO1-SIM PPI -6.
O=C(CNC(=O)Cc1ccc(Cl)cc1)NCC(=O)N1CCCCC1 was read as LMPTP inh 1, STEP inh -1, Scp1 inh 65*, CSN inh 2, DNMT1 inh 0, SUMO1-SIM PPI 4, Scp-1 conf -10 and Scp-1 MG ctr -14.
N#C/C(=C/c1ccc(C(=O)O)cc1)C(=O)Nc1ccccc1 was read as LMPTP inh -1, STEP inh -3, Scp1 inh -5, CSN inh 6, DNMT1 inh -2 and SUMO1-SIM PPI -4.
For CCOc1ccc(C(=O)Nc2cccc(-c3cc4ccccc4oc3=O)c2)cc1[N+](=O)[O-] the results were LMPTP inh 2, STEP inh 9, Scp1 inh 93*, CSN inh 11, DNMT1 inh -1, SUMO1-SIM PPI -5, Scp-1 conf 28 and Scp-1 MG ctr -11.
For COc1ccc(/C=C2\SC(=S)N(CCC(=O)Nc3ccc(C(=O)O)cc3)C2=O)cc1 the results were LMPTP inh 90*, STEP inh 95*, Scp1 inh 87*, CSN inh 6, DNMT1 inh 0, SUMO1-SIM PPI -19, Scp-1 conf 69*, Scp-1 MG ctr -14 and Scp1 DSF 21*.
CC(=O)Nc1ccc(S(=O)(=O)NCc2ccc3c(c2)cc(C)n3C)cc1 was read as LMPTP inh 27, STEP inh -2, Scp1 inh -12, CSN inh -2, DNMT1 inh -16 and SUMO1-SIM PPI -25.
COc1ccc(N2C(c3ccsc3)=Cc3cc4c(cc3C2c2c[nH]c3ccccc23)OCO4)cc1 (stereo not drawn) was read as LMPTP inh 6, CSN inh 6 and SUMO1-SIM PPI -13.
For COc1nc(=O)n(C2CCCO2)cc1C (stereo not drawn) the results were LMPTP inh 0, STEP inh -2, Scp1 inh 85*, CSN inh 1, DNMT1 inh 0, SUMO1-SIM PPI 1, Scp-1 conf -11 and Scp-1 MG ctr -7.
`CCC(=O)c1ccc(OCC(=O)OCC(=O)N2c3ccccc3CC2C)cc1` (stereo not drawn) gave LMPTP inh 0, STEP inh 2, Scp1 inh -9, CSN inh 3, DNMT1 inh -1 and SUMO1-SIM PPI 6.
Cc1cccc(-c2nc(S(=O)(=O)c3ccccc3)c(N3CCOCC3)o2)c1 was read as LMPTP inh 1, STEP inh -1, Scp1 inh 54*, CSN inh 2, DNMT1 inh -4, SUMO1-SIM PPI 6, Scp-1 conf 0 and Scp-1 MG ctr 4.
For Cc1cc(NC(=O)CSCC(=O)Nc2ccc(C)c(C)c2)no1 the results were LMPTP inh 0, STEP inh 3, Scp1 inh -6, CSN inh -4, DNMT1 inh 2 and SUMO1-SIM PPI 5.
For CCOc1ccc(Br)cc1S(=O)(=O)Nc1ccc(Cl)c(S(=O)(=O)N(CC)c2ccccc2)c1 the results were LMPTP inh 5, STEP inh -3, Scp1 inh -21, CSN inh -1, DNMT1 inh -14 and SUMO1-SIM PPI 0.
